From ChEMBL document CHEMBL1151818, “Antimalarial peptides from marine cyanobacteria: isolation and structural elucidation of gallinamide A” (J Nat Prod, 2009)
Activity calls are given as the source filed them. The calls are words filed in the database; no cut-off is given here. Non-standard residues stand in square brackets, D forms with d. Residues, ends and D or L forms follow the SMILES beside them. *: point of attachment. X1 = COC1=CC(=O)N(C(=O)[C@@H](O*)C(C)C)[C@H]1Cc1ccccc1; NMe2Val = CC(C)[C@@H](C(=O)*)N(C)C; NMeV = CN[C@H](C(=O)O)C(C)C

Experiments:
[1] = tested on: Leishmania donovani; assay: Antileishmanial activity against Leishmania donovani; assay type: functional, organism-based
[2] = tested on: Plasmodium falciparum; assay: Antimalarial activity against chloroquine-resistant Plasmodium falciparum W2; assay type: functional, organism-based
[3] = tested on: NCI-H460; assay: Cytotoxicity against human NCI-H460 cells; assay type: functional; settings: read-out: TC50 (the source's name)
Summary of the method: (§1)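 In vitro assay; 16.9 µM was the highest concentration tested.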

[4] = Cytotoxicity against african green monkey Vero cells; assay type: cell-based; settings: chlorocebus sabaeus, read-out: TC50 (the source's name)
[5] = tested on: Trypanosoma cruzi; assay: Antitrypanosomal activity against Trypanosoma cruzi at 16.9 uM; assay type: functional, organism-based; summary of the method: as §1
[6] = tested on: NCI-H460; assay: Cytotoxicity against human NCI-H460 cells at 16.9 uM; assay type: functional, cell-based; summary of the method: as §1
[7] = tested on: N2a; assay: Cytotoxicity against mouse Neuro2a cells at 16.9 uM; assay type: functional, cell-based; summary of the method: as §1

## C[C@@H]1[C@H](O)[C@@H](C)/C=C/C=C/C=C/C=C/C=C/C=C/C=C/[C@H](O[C@@H]2O[C@H](C)[C@@H](O)[C@H](N)[C@@H]2O)C[C@@H]2O[C@](O)(C[C@@H](O)C[C@@H](O)[C@H](O)CC[C@@H](O)C[C@@H](O)CC(=O)O[C@H]1C)C[C@H](O)[C@H]2C(=O)O [AMPHOTERICIN B]
[1]
  IC50: 0.103 µM

## COC1=CC(=O)N(C(=O)[C@@H](OC(=O)[C@@H]2CCCN2C(=O)[C@@H]2CCCN2C(=O)[C@H](C(C)C)N(C)C(=O)[C@@H](NC(=O)[C@H](C(C)C)N(C)C)C(C)C)C(C)C)[C@H]1Cc1ccccc1 [DOLASTATIN 15] (NMe2Val-V[NMeV]PP-X1)
[2]
  Activity: Active
[3]
  CC50: 0.0024 µM

## CC[C@H](C)[C@@H](C(=O)O[C@@H](CC(C)C)C(=O)N[C@@H](CC(C)C)C(=O)N[C@@H](C)/C=C/C(=O)N1C(=O)C=C(OC)[C@@H]1C)N(C)C [GALLINAMIDE A]
[2]
  IC50: 8.4 µM
[4]
  CC50: 10.4 µM
[1]
  IC50: 9.3 µM
[5]
  IC50: > 16.9 µM
[6]
  Activity: inactive
[7]
  Activity: inactive

## CC1CS(=O)(=O)CCN1/N=C/c1ccc([N+](=O)[O-])o1 (stereo not given) [NIFURTIMOX]
[5]
  IC50: 13.5 µM
